# SKN-1 inh = blocks SKN-1 activity in C. elegans | C. elegans VP596 Pgst-4::GFP/RFP ratio, acrylamide-induced, 24 h | inhibition, % at 21.8 µM | actives 0.49% (n = 360,000) | AID 624304;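 active = interference check ratio from 0.5 to 1.5 plus GFP to RFP signal ratio inhibition reaching or exceeding a fixed threshold, cut at about 30% in these data, passing the limit was not always enough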
# PolyA inh = yeast polyadenylation inhibition; S. cerevisiae SKY197-pL101 polyadenylation reporter, beta-gal luminescence; efflux-impaired pdr1/pdr3 knockout yeast; score 100 = 6 SD above DMSO; activity score, % at 12 µM; actives 0.02% (n = 300,000); AID 1875;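 active = lowest replicate activity score at least 50, where 100 means six control SD above control mean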;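 note: yeast exposed to compound for 9 h at 30 °C; higher score means more reporter readthrough which indicates perturbed polyadenylation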
# MT1-MMP act inh = blocks activation of human MT1-MMP. actives 0.061% (n = 360,000). GFP/RFP ratio change, % at 20 µM. AID 651647. P50281. HT1080 RFP-PRO-GFP cells, GFP/RFP ratio fluorescence, overnight; percent of plate control window, DMSO zero;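 active = GFP/RFP ratio change of at least 30% with cell ATP level not reduced by more than half and red fluorescence within 50% of control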
#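 Material – HT1080 RFP-PRO-GFP cells · Control set – DMSO wells and RFP-L50D-GFP cells · Incubation – overnight cell settling, then overnight compound exposure, 37 °C, 5% CO2 · Compound dosing – single-point 20 µM compound, 1% DMSO · Read-out – GFP/RFP fluorescence ratio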
# DDE Tn7 FP inh = DD(E)-Tn7 binding inhibition, primary FP screen; P02675; AID 720508; FP displacement of FITC-Tn7 peptide from fibrin DD(E); 0% = median of compound wells per plate; actives 0.13% (n = 370,000); inhibition, % at 8.3 µM;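 active = inhibition above the mean of compounds falling within the control limits plus 3 SD of them, cut at about 14% in these data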;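 note: 0% = plate median of compound wells and 100% = 10 µM Aha-Tn7 peptide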
#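 Assay system: human fibrin DD(E) protein / Input: 2 µM fibrin DD(E) / Benchmarks: high control of 10 µM Aha-Tn7 peptide / Measured by: fluorescence polarization of the labelled Tn7 tracer / Medium: Tris buffer with calcium and detergent, pH 7.8 / Timing: 10 min compound pre-incubation, 3 h probe incubation at room temperature / Repeats: one replicate per compound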
# DAGLB inh = blocks human DAGLB lipase activity. Q8NCG7. HEK293T DAGLB membrane lysate, EnzChek fluorogenic substrate. inhibition, % at 5.17 µM. actives 0.059% (n = 340,000). AID 504411; in the data active = inhibition above about 34%;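 note: 0% = enzyme with vehicle and 100% = wells lacking enzyme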
# Target sequence (Q8NCG7 whole entry, looked up): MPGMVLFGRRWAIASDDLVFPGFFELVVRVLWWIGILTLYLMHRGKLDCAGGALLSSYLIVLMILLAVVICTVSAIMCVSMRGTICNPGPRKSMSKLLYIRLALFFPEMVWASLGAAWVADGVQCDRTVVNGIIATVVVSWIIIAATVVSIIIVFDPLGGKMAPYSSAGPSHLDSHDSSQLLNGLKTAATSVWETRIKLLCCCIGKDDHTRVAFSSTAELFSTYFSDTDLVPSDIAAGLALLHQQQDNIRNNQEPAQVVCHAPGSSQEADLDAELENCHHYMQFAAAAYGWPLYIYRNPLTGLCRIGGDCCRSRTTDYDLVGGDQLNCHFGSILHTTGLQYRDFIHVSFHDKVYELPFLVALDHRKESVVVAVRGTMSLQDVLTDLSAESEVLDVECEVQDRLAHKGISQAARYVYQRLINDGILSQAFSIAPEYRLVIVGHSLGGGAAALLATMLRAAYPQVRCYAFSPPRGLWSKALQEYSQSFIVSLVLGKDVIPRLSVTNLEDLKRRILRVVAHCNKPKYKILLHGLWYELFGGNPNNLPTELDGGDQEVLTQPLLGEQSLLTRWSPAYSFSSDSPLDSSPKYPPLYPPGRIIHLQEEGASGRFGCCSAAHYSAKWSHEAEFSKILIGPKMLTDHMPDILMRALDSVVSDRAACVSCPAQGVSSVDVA
# DDE Tn6 FP inh = inhibitors of Tn6 peptide binding to human fibrin DD(E). inhibition, % at 8.3 µM. Fibrin DD(E) TRITC-Tn6 fluorescence polarization displacement. P02675. actives 0.21% (n = 370,000). AID 720509;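 active = inhibition above a per-campaign cutoff: mean of compounds within control limits plus 3 SD, cut at about 15% in these data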;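 note: 0% = median of all compound wells on the plate and 100% = blocking peptide control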
# Numbers without * were called inactive; nt = not tested or not shown. Sampled rows, rich in hits. Any-hit rate of the full collection: about 0.9%.
SMILES,SKN-1 inh,PolyA inh,MT1-MMP act inh,DDE Tn7 FP inh,DAGLB inh,DDE Tn6 FP inh
CCCCCCSc1cccc(-c2nc3cc(C)ccn3c2NCc2ccccc2)c1,-3,8,4,9,-5,2
Cc1ccc(-c2nnc(SCC(=O)NNC(=S)Nc3ccccc3)n2C2CCCCC2)cc1,nt,nt,nt,6,nt,-2
O=C(CCN1CCN(S(=O)(=O)c2ccc(Cl)cc2)CC1)Nc1ccc(F)cc1,46*,9,2,0,1,6
Cc1ccc(N/C=C/C(=O)c2cccs2)cc1,42*,20,-3,-4,-3,6
Clc1ccc(CN2CCN(N=Cc3cccc(OCc4ccccc4)c3)CC2)cc1,nt,nt,nt,-6,nt,-6
Cc1[nH]n(-c2ccccc2)c(=O)c1/C=N/c1ccccn1,51*,1,2,-3,0,-2
Cc1ccc(NC(=O)c2ccc(F)cc2F)cc1,41*,-10,-2,-2,-2,-5
O=C(/C=C(\c1ccccc1)n1cncn1)c1ccccc1,-1,-8,0,-8,-1,7
Nc1cc2c(cc1Cl)-c1ccccc1C2,49*,nt,-5,3,1,-4
COc1ccc(C(=O)CSc2nnc(-c3cccnc3)n2-c2ccccc2)cc1,nt,nt,nt,-2,nt,7
COC(=O)COc1ccc(NC(=O)Cn2nc(-c3ccccc3)c3ccccc3c2=O)cc1,-2,8,2,-6,2,2
O=C(CSc1nnc(CN2CCOCC2)n1-c1ccccc1)N1CCc2ccccc21,8,-14,5,-8,0,-4
CCc1nc2ccccc2c(C(=O)OCC(=O)N(CCOC)c2c(N)n(Cc3ccccc3)c(=O)[nH]c2=O)c1C,41*,nt,-18,1,3,1
COC(=O)c1ccc(Cn2ccc3ccc(-c4ccc5ccn(C(=O)c6ccc(C)cc6)c5c4)cc32)cc1,nt,nt,nt,6,nt,-3
O=C(OCC(=O)N1N=C(c2ccc(Cl)cc2)CC1c1ccco1)c1ccccc1O (centres undefined),38*,4,-15,-2,-15,-3
Cc1cc[n+](-c2[nH]c(=O)sc2/C=N/NC([S-])=Nc2ccccc2)cc1,-18,-22,-59,6,-3,-5
N#C/C(=C\c1ccc(N2CCOCC2)cc1)c1ccccc1,48*,-16,-1,-4,-3,1
CC(=O)Nc1cc2c(cc1[N+](=O)[O-])-c1ccccc1C2=NO,-4,nt,-2,6,-1,4
O=C(Nc1ccccc1)N1CCN(Cc2ccc3c(c2)OCO3)CC1,-9,-6,1,-3,-1,-1
Fc1ccccc1-c1nc(-c2ccncc2)no1,46*,-8,-1,1,-3,3
CCN(CC)C(=O)CC[C@H]1CC[C@]2(CCCN(S(C)(=O)=O)C2)O1,nt,nt,nt,-12,nt,-2
Cc1ccc(OCCCCn2cnc3ccccc32)c(C)c1,44*,nt,7,3,-1,-7
CC1(C)CC(=O)C2=C(C1)c1c(ccc3ccccc13)NC2c1ccc(C(=O)O)cc1 (centres undefined),5,-9,-1,0,1,-1
CC(NS(=O)(=O)c1ccc(OCC(=O)N2CCOCC2)c(Cl)c1)c1ccccc1 (centres undefined),38*,-10,2,8,0,1
CCOC(=O)C1(C)/C(=N/Nc2ccc(Cl)cc2)C(=O)C(=O)N1c1ccccc1 (centres undefined),38*,-28,11,1,8,0
SMILES,SKN-1 inh,PolyA inh,MT1-MMP act inh,DDE Tn7 FP inh,DAGLB inh,DDE Tn6 FP inh
O[C@H](COc1ccc(Cl)cc1)CN1CCC(C(O)(c2ccccc2)c2ccccc2)CC1,nt,nt,nt,-2,nt,1
Cc1ccc(N2CCN(S(=O)(=O)c3ccc4oc(=O)ccc4c3)CC2)c(C)c1,43*,23,3,-1,-3,-3
O=C(/C=C/c1cccs1)N1CCc2ccccc21,35*,-15,-13,3,-1,-5
COc1ccc(N2CCN(CCNS(=O)(=O)c3ccc(Br)s3)CC2)cc1,nt,nt,nt,6,nt,3
CCn1nc(CCC(=O)O)c2ccccc2c1=O,41*,-1,-6,-7,0,-8
O=C(/C=C/c1ccccc1)NC(=S)NNC(=O)c1cccnc1,36*,-3,5,0,-1,2
COC(=O)[C@@]12CCCCC3=C1N(CCC3)C(=O)[C@H]2CC(=O)NCCc1ccccc1OC,nt,nt,nt,1,nt,6
N#Cc1ccc(CC(=O)c2ccccc2)[nH]c1=O,44*,nt,-29,-2,3,17*
CN(C(=O)c1cccc(NC(=O)Cc2cccc(NC(=O)C3CCN(C(=O)C4CCC4)CC3)c2)c1)C1CC1,-7,nt,-1,-8,-3,0
COC(=O)C12CCCN1C1C(=O)N(Cc3ccc(C(N)=O)cc3)CC1C2 (centres undefined),nt,nt,nt,1,nt,12
CN(C)CCCn1c(=S)[nH]c2ccccc2c1=O,12,-3,-2,2,0,-3
O=C(/C=C\Nc1ccccn1)c1ccc(Cl)cc1,41*,nt,7,6,-8,0
O=C1CN(C(=O)c2ccc(Br)o2)C(c2ccccc2)c2cc(Br)ccc2N1 (centres undefined),59*,1,-29,2,2,0
Cc1cc(C)n2c(SCc3c(C)noc3C)nnc2n1,33*,nt,3,-4,-2,-8
Cc1ccc(S(=O)(=O)N2C[C@H]3[C@H]4C(=O)N(c5ccccc5)C(=O)[C@H]4CC(=O)[C@H]3[C@@H]2c2cccc3ccccc23)cc1,36*,nt,5,-1,nt,-4
Cc1cc(C)cc(NC(=O)Nc2cccnc2)c1,-10,6,-1,4,1,-11
CSc1cc(-c2ccco2)oc1C(=O)c1ccco1,36*,-11,-3,0,-3,0
O=C(N/N=C/c1ccc([N+](=O)[O-])o1)c1cc2ccccc2o1,2,1,-11,0,-1,3
O=C(O)c1ccc2ccc3ccccc3c2c1,41*,-10,-1,6,nt,1
COC(=O)[C@]12C[C@H](CC(=O)NCc3ccccc3)C(=O)N(Cc3ccco3)C1=C[C@H](C(C)(C)C)O[C@@H]2C,nt,nt,nt,0,nt,-4
NC(=O)C1CCN(c2oc(-c3ccccc3F)nc2S(=O)(=O)c2ccc(Cl)cc2)CC1,38*,-6,1,1,-2,1
CCCCCN1CCCCC(NC(=O)C2CCCCC2)C1=O (centres undefined),nt,nt,nt,-2,nt,1
COc1ccc(CNS(=O)(=O)c2ccc(OC)cc2)cc1,-32,0,7,-1,-3,-5
N/C(=N\OC(=O)/C=C/c1ccccc1)c1ccc(Cl)cc1,25,2,1,0,nt,2
CCCC(C(=O)NCC1CCCO1)N(Cc1ccccc1)C(=O)CNS(=O)(=O)c1ccccc1 (centres undefined),42*,9,2,-7,-1,10
